# Compound activity from PubChem.
# MrgX1 antagonist = antagonists of human MrgX1 receptor, primary screen, HEK293 cells, Fluo-4 calcium flux. BAM8-22 antagonism; active compounds read low. B-score at 10 µM. 310,000 compounds, 1.3% hits. Mas-related G-protein coupled receptor member X1 (Homo sapiens), Q96LB2. AID 588676, 2011;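 active means calcium-response B-score plate-corrected more than 3 library SD below zero, starting fluorescence within 5 deviations, no agonist response on first addition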;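 further: peak minus trough fluorescence over baseline after final BAM8-22 challenge near maximal dose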
# Target sequence (Q96LB2 whole entry, looked up): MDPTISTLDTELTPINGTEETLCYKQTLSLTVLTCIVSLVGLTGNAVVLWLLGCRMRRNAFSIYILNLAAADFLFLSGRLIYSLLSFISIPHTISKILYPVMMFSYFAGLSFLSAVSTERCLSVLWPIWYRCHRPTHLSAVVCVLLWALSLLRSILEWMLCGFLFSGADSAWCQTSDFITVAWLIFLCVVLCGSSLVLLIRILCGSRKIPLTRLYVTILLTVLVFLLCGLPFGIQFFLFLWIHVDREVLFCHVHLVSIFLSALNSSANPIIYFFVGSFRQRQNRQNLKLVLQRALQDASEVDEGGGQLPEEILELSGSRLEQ
# RGS4 block = RGS4 inhibitors, primary screen, cell-based, HEK293 M3R inducible RGS4, calcium flux; 310,000 compounds, 0.45% hits; Regulator of G-protein signaling 4 (Homo sapiens), P49798; AID 463165, 2010; B-score at 10 µM; Fluo-4 calcium flux; active compounds read high; triggered by carbachol at its EC20;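 active means B-score, a plate-corrected calcium signal, over three deviations above library mean, with baseline fluorescence within five deviations of library mean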;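 further: RGS4 expression induced by doxycycline in cells with stable M3 receptor; B-score is computed from the integrated fluorescence ratio over baseline after carbachol; higher B-score means a larger calcium signal and so more RGS4 inhibition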
# Target sequence (P49798 whole entry, looked up): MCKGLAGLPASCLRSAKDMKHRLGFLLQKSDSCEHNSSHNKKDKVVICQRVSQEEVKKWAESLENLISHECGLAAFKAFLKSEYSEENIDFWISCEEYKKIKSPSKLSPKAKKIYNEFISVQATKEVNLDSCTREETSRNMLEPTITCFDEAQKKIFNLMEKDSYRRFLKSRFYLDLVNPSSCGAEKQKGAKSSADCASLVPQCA
# RGS4 pot = RGS4 potentiators or activators, primary screen, cell-based, HEK293 M3R inducible RGS4, calcium flux | carbachol calcium flux Fluo4; active compounds read low | B-score at 10 µM | 310,000 compounds, 0.92% hits | AID 463111, 2010;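 active means B-score of the integrated calcium signal more than 4 SD below the library mean, with starting fluorescence not abnormally high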;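 further: negative B-score means reduced calcium response which marks RGS4 activation or potentiation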
#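 test system = M3R-expressing HEK293 line, RGS4 induced by doxycycline | probe or stimulus = carbachol at ECmax as muscarinic agonist stimulus | timing = dye loading 30 min 37 °C, buffer rest 30 min RT | signal = calcium dye Fluo4 fluorescence | evaluation = B score from integrated fluorescence ratio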
# MrgX1 allo act = positive allosteric modulators of MrgX1, primary screen, HEK293 cells, Fluo-4 calcium flux; FDSS; active compounds read high; B-score at 10 µM; 310,000 compounds, 0.63% hits; AID 588675, 2011;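 active means plate-corrected calcium response at least 3 library SD above typical, normal starting fluorescence, not activating the receptor alone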;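 further: compound read alongside a low EC10 to EC30 dose of BAM8-22 agonist; peak minus trough fluorescence over baseline measured at the second addition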
# MrgX1 ag = agonists of human MrgX1 receptor, primary screen, HEK293 cells, Fluo-4 calcium flux | Fluo-4 calcium fluorescence, agonist mode; active compounds read high | B-score at 10 µM | 310,000 compounds, 0.44% hits | AID 588627, 2011;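 active means calcium response B-score plate-corrected fluorescence ratio at least 3 library SD, with starting fluorescence B-score inside 5 SD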
#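 Assay system: MrgX1-expressing HEK293 cells / Amount: fifteen thousand cells per well / Doses: test compound in the initial addition of three / Timing: cells plated overnight, dye loaded 0.5 h 37 °C, 0.5 h room temperature / Technique: kinetic calcium dye fluorescence, Fluo-4 NW / Control set: positive and negative controls per plate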
# MrgX1 PAM conf = MrgX1 positive allosteric modulators, duplicate retest, confirmation, HEK293 cells, Fluo-4 calcium flux. shares compounds with MrgX1 allo act. Fluo-4 calcium fluorescence, FDSS. activation (ratio percentage), % at 10 µM. 1,200 compounds, 13% hits;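 active means ratio at least 3 SD above the weak peptide control, stable starting fluorescence, no direct agonism earlier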;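 further: compound followed by low BAM8-22 agonist challenge near EC20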
# HEK293 Ca flux = nonspecific calcium signal in parental HEK293, confirmation, counter-screen for MrgX1 antagonist project, parental HEK293 cells, Fluo-4 calcium flux; fluorescence ratio F(max-min)/F0 at 10 µM; Fluo-4 calcium fluorescence, FDSS; shares compounds with MrgX1 antagonist; 4,000 compounds, 2% hits;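 active means duplicate-averaged calcium fluorescence ratio at least three times the standard deviation of buffer wells, a nonspecific response in parental cells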
# HEK293 Ca counter = calcium response in parental HEK293 cells, primary screen, counter-screen for MrgX1 allosteric activator project, cell-based, Fluo-4 calcium flux, duplicate; shares compounds with MrgX1 antagonist; Fluo-4 fluorescence ratio; active compounds read high; fluorescence ratio F(max-min)/F0 at 10 µM; 4,000 compounds, 0.4% hits; AID 624114, 2012;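 active means calcium fluorescence ratio, averaged over duplicates, at least 3 SD of the buffer-well ratio, meaning a nonspecific response in receptor-free cells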;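 further: untransfected parental HEK293 lacking MrgX1 used as counterscreen for MrgX1 allosteric activators; fluorescence change taken during the second addition on a kinetic imager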
# HEK293 Ca cntr2 = calcium response in parental HEK293 cells, primary screen, counter-screen for MrgX1 agonist project, cell-based, Fluo-4 calcium flux, duplicate, agonist mode | Fluo-4 calcium fluorescence (FDSS); active compounds read high | 4,000 compounds, 8.7% hits | fluorescence ratio F(max-min)/F0 at 10 µM | AID 624115, 2012 | shares compounds with MrgX1 antagonist;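 active means calcium fluorescence ratio at least three times the spread of buffer wells, meaning a non-specific response in parental cells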
# Hits are given with their value; . = inactive; / = no result shown. In the library only some 3.5% were active in any assay of this set; here they are far more common.
SMILES,MrgX1 antagonist,RGS4 block,RGS4 pot,MrgX1 allo act,MrgX1 ag,MrgX1 PAM conf,HEK293 Ca flux,HEK293 Ca counter,HEK293 Ca cntr2
CN(C)c1ccc(C(CNC(=O)c2ccc(-c3ccccc3)cc2)N2CCOCC2)cc1 (stereo not given),.,.,.,.,.,/,/,/,/
O=C(Nc1cc(F)c(Br)cc1F)c1ccc(Cl)cc1,.,.,.,21,.,10%,.,.,.
Cc1ccc(C)c(NC(=S)N2CCCCCC2)c1,.,/,/,.,.,/,/,/,/
O=C(COC(=O)C(O)c1ccccc1)NC12CC3CC(CC(C3)C1)C2 (stereo not given),.,.,.,.,.,/,/,/,/
O=C1C2CC=C(Cl)CC2C(=O)N1CCCCCCN1C(=O)C2CC=C(Cl)CC2C1=O (stereo not given),.,.,.,6.5,.,.,.,.,.
CCCCn1c(-c2ccccc2)cnc1SCC(=O)NCCc1ccc(OC)c(OC)c1,.,.,.,.,.,/,/,/,/
Cc1cccc[n+]1CCCCCCCCCC[n+]1ccccc1C,.,.,.,.,.,/,/,/,/
O=C(Nc1cccc(-c2cn3ccccc3n2)c1)c1ccccc1,.,.,.,6.8,.,8.4%,.,.,.
O=C(Nc1ccccc1)/C(=C/c1ccccc1)c1ccccc1,.,.,.,.,.,/,/,/,/
COC(=O)CCN(c1ccccc1)S(=O)(=O)c1cc(-c2cc(C)no2)ccc1C,.,.,.,.,.,/,/,/,/
CCCCCCCNC(=O)CN1C(=O)CSc2ccc(S(=O)(=O)N3CCOCC3)cc21,.,.,.,.,.,/,/,/,/
COC(=O)c1cc(Sc2c(Cl)cccc2Cl)ccn1,.,.,.,46,.,20%,.,.,.
c1cc2c3c(cccc3c1)C(N1CCCCC1)=N2,.,.,.,.,.,/,/,/,/
CCCCC1CC(CSC(=N)N)OC1=O (stereo not given),.,.,.,.,.,/,/,/,/
Cc1ccccc1-n1ncc2c1CC(C)(C)CC2NC(=O)CCC(F)(F)F (stereo not given),.,.,.,9.8,.,.,.,.,.
O=C(O)c1cccnc1C(=O)c1ccccc1,.,.,.,.,.,/,/,/,/
CCCCn1c(SCC(=O)Nc2cc(C(F)(F)F)ccc2Cl)nnc1C(CC)N(C)C (stereo not given),.,.,.,.,.,/,/,/,/
COCc1cc(SC2CCCCC2)nc(C)n1,.,.,.,15,.,.,.,.,.
CCOC(=O)N1CCN(c2cc(=O)n(-c3cccc(C)c3)c(=O)[nH]2)CC1,.,.,.,11.1,.,.,.,.,.
COc1cccc(SCc2noc(C(=O)NCC3CC3)c2C(=O)NCC2CC2)c1,.,.,.,.,.,/,/,/,/
Cc1cc(C)n2c(SCC(=O)Nc3ccc(F)cc3)nnc2n1,.,.,.,14,.,.,.,.,.
COC(=O)c1ccccc1NC(=S)NC(=O)C1CCCCC1,.,.,.,7.5,.,.,.,.,.
CN(C)CCN(C)Cc1ccccc1Sc1cccc2ccccc12,.,.,.,.,.,/,/,/,/
COc1ccccc1NC(=O)c1cc(Cl)ccc1NC(=O)c1ccco1,.,.,.,.,.,/,/,/,/
COc1cccc(-c2nn(-c3ccccc3)cc2C(=O)O)c1,.,.,.,.,.,/,/,/,/
SMILES,MrgX1 antagonist,RGS4 block,RGS4 pot,MrgX1 allo act,MrgX1 ag,MrgX1 PAM conf,HEK293 Ca flux,HEK293 Ca counter,HEK293 Ca cntr2
COC(=O)c1cc(=O)c2c(C)nc(C(Cl)(Cl)Cl)nc2[nH]1,.,.,.,.,.,/,/,/,/
O=C(Nc1cccc(F)c1)OC(CN1CCCCC1)C(F)(F)F (stereo not given),.,.,.,7.2,.,.,.,.,.
O=C1N=c2ccccc2=C1c1sc(NS(=O)(=O)c2ccccc2)nc1O,.,.,.,21,.,.,.,.,.
CC(=O)N1CCN(S(=O)(=O)c2c(C)n(C)c(=O)n(C)c2=O)CC1,.,.,.,.,.,/,/,/,/
CCC(CC)C1=NN2C(=N)/C(=C/c3ccc(OC(=O)c4ccco4)cc3)C(=O)N=C2S1,.,.,.,.,.,/,/,/,/
CCOC(=O)C1=C(C)Nc2nc(SCC)nn2C1c1ccc(OC)cc1 (stereo not given),.,.,.,.,.,/,/,/,/
Cc1ccc2[nH]c(=O)c(CN(Cc3cccs3)Cc3nnnn3CC3CCCO3)cc2c1 (stereo not given),.,.,.,.,.,/,/,/,/
O=C(NC(=S)NC1CCCCC1)c1ccc(F)cc1,.,.,.,7,.,.,.,.,.
Cc1cc(-c2nnnn2-c2ccc(C(F)(F)F)cc2)no1,.,.,.,6.98,.,.,.,.,.
O=C(c1ccccc1)c1nc[nH]c1C(=O)Nc1ccccc1,.,.,.,9.87,.,.,.,.,.
CCC(=O)N1c2ccc(S(=O)(=O)N3CCOCC3)cc2CC1C (stereo not given),.,.,.,.,.,/,/,/,/
Cc1cc(C)c(OCC(=O)Nc2ccccc2N2CCOCC2)c(C)c1,.,.,.,6.9,.,.,.,.,.
CCN1CCc2c(OCc3ccccc3)cccc2C1=O,.,.,.,11,.,.,.,.,.
O=C(Nc1nc2n(n1)C(c1ccccc1)CC(c1ccc(Cl)cc1)N2)c1ccco1 (stereo not given),.,.,.,7.3,.,.,.,.,.
COc1ccccc1NC(=O)c1c[nH]c2ccccc12,.,.,.,.,.,/,/,/,/
COc1ccc(S(=O)(=O)N2CCC(C(=O)NCC3CC3)CC2)cc1,.,.,.,13,.,.,.,.,.
O=C(c1cc2cc(F)ccc2[nH]1)N1CCCC(Nc2ccc(F)cc2)C1 (stereo not given),.,.,.,13,.,.,.,.,.
CCC(C)NCCOc1ccccc1C (stereo not given),.,.,.,13,.,.,.,.,.
COc1cc(SC)ccc1C(=O)NCc1ccc(C)cc1,.,.,.,6.5,.,.,.,.,.
